Measured values reported in ChEMBL document CHEMBL2146456, “Identification and characterization of GABA(A) receptor modulatory diterpenes from Biota orientalis that decrease locomotor activity in mice” (J Nat Prod, 2011).

Key:
Oocyte [1] = experiment: Allosteric modulation of gamma-aminobutyric acid receptor A alpha1beta2gamma2S expressed in Xenopus oocytes assessed as potentiation of GABA-mediated chloride current at 100 uM by voltage clamp analysis relative to control; assay type: cell-based
In short: (§1)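 Oocytes were injected with α1β2γ2S, α1β3γ2S, α2β2γ2S, α3β2γ2S or α5β2γ2S cRNAs at a 1:1:10 ratio. Two-electrode voltage clamp was run 1–5 days post-injection in HEPES-buffered saline at pH 7.4. Compounds in GABA EC5–10 (3–10 μM) were given by automated fast perfusion: screening at 10 and 100 μM (n = 2), otherwise concentration series. Potentiation = I(GABA+Comp)/IGABA − 1, with nonlinear regression fits.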

Oocyte [2] = experiment: Allosteric modulation of gamma-aminobutyric acid receptor A alpha1beta2gamma2S expressed in Xenopus oocytes assessed as potentiation of GABA-mediated chloride current at 10 uM by voltage clamp analysis relative to control; assay type: cell-based; in short: as §1

C=C1CC[C@@H]2[C@](C)(CCC[C@]2(C)C(=O)OC)[C@H]1CCC1=CCOC1=O
Imax (Oocyte [1]): -13.1%
Imax (Oocyte [2]): -13.4%

C=C[C@]1(C)C=C2CC[C@H]3[C@](C)(C=O)[C@@H](O)CC[C@]3(C)[C@H]2CC1
Imax (Oocyte [1]): 3%
Imax (Oocyte [2]): 3.8%

C=C[C@]1(C)C=C2CC[C@H]3[C@](C)(CO)[C@@H](O)CC[C@]3(C)[C@H]2CC1
Imax (Oocyte [1]): 7.7%
Imax (Oocyte [2]): 13.8%

CC(C)c1c(O)ccc2c1CC[C@H]1C(C)(C)CCC[C@]21C
Imax (Oocyte [1]): -15.1%
Imax (Oocyte [2]): -10.6%
